Results gathered from unrelated publications.
Lines come from different studies, so protocols differ.
ALDH3A1: Aldehyde dehydrogenase, dimeric NADP-preferring (ALDH3A1, Homo sapiens, UniProt P30838)
rep main protease: Replicase polyprotein 1ab, main protease (rep, Porcine epidemic diarrhea virus, UniProt P0C6Y4)
rep papain-like protease: Replicase polyprotein 1ab, papain-like protease (rep, Porcine epidemic diarrhea virus, UniProt P0C6Y4)
IPMK: Inositol polyphosphate multikinase (IPMK, Homo sapiens, UniProt Q8NFU5)
MAP2K2: Dual specificity mitogen-activated protein kinase kinase 2 (MAP2K2, Homo sapiens, UniProt P36507)
PTGS1: Prostaglandin G/H synthase 1 (PTGS1, Ovis aries, UniProt P05979)

SMILES | target | test | IC50 [µM]
CC(C)N(CCC(=O)c1ccc2ccccc2c1)Cc1ccccc1 | ALDH3A1 | enzyme activity, inhibitor, fluorescence | < 10
O=C(NCc1cc(O)c(O)c(Br)c1)c1nccs1 | rep main protease | enzyme activity, inhibitor, FRET | 2.52
NC(=O)c1nnn(Cc2cc(Cl)c(C(=O)c3ccc(Cl)cc3)c(Cl)c2)c1N | D(1A) dopamine receptor (DRD1, Homo sapiens, UniProt P21728) | cAMP, antagonist | 7.98
COc1ccc(N2CCN(Cc3cn4c(-c5ccc(Br)cc5)nnc4s3)CC2)cc1 | Aifm2 (Mus musculus, UniProt Q8BUE4, L360F) | enzyme activity, inhibitor, absorbance | ~0.518
O=C(NCc1cc(O)c(O)c(Br)c1)c1ccc(Cl)c(F)c1 | rep papain-like protease | enzyme activity, inhibitor, FRET | 7.22
Nc1nc2c(s1)C(c1ccccc1Cl)CC(=O)N2 (stereo not shown) | ALDH3A1 | enzyme activity, inhibitor, fluorescence | < 10
COCCNc1nc(NCc2cccc(C(=O)Oc3ccc(OC)cc3)c2)nc2[nH]cnc12 | IPMK | enzyme activity, inhibitor | 14
Nc1ncnc2c1ncn2[C@@H]1C(F)=C(CO)[C@@H](O)[C@H]1O | Adenosylhomocysteinase (AHCY, Homo sapiens, UniProt P23526) | enzyme activity, inhibitor | 0.15
CC#CC(=O)N1CC[C@@H](n2c(=O)n(-c3ccc(Oc4ccccc4)cc3)c3c(N)ncnc32)C1 | MAP2K2 | enzyme activity, inhibitor | > 5
CC(=O)Oc1cccc(C(=O)NCc2cc(O)c(O)c(Br)c2)c1C | rep main protease | enzyme activity, inhibitor, FRET | 7.35
COc1cccc(CNc2nc(NC3CCN(Cc4ccccc4)CC3)c3nc[nH]c3n2)c1 | IPMK | enzyme activity, inhibitor | 2
COc1cc(NC(=O)c2cnn(-c3ccc([N+](=O)[O-])cc3)c2C(F)(F)F)cc(OC)c1OC | PTGS1 | enzyme activity, inhibitor | 4.51
Cn1c(C(=O)NCc2cc(O)c(O)c(Br)c2)cc2ccccc21 | rep papain-like protease | enzyme activity, inhibitor, FRET | 8.08
COc1cc(NC(=O)c2cnn(-c3ccc([N+](=O)[O-])cc3)c2C(F)(F)F)cc(OC)c1 | PTGS1 | enzyme activity, inhibitor | 1.74
O=C1NC(=O)c2c1c(-c1ccccc1Cl)cc1[nH]c3ccc(O)cc3c21 | Serine/threonine-protein kinase WNK3 (WNK3, Homo sapiens, UniProt Q9BYP7) | enzyme activity, inhibitor | 1.49
COc1cccc(CNc2nc(NC3CCN(C(=O)c4ccccc4)CC3)c3nc[nH]c3n2)c1 | IPMK | enzyme activity, inhibitor | 9
NS(=O)(=O)c1ccc(-n2nc(C(=O)NN=Cc3cccnc3)cc2-c2ccccc2)cc1 | PTGS1 | enzyme activity, inhibitor | 8.94
CCC(C(=O)NCc1cc(O)c(O)c(Br)c1)c1ccccc1 (stereo not shown) | rep main protease | enzyme activity, inhibitor, FRET | 7.53
NS(=O)(=O)c1ccc(-n2nc(-c3nnc(S)o3)cc2-c2ccccc2)cc1 | PTGS1 | enzyme activity, inhibitor | 7.78
COc1ccc(C(=O)NCc2cc(Br)c(OC)c(OC)c2)cc1 | rep main protease | enzyme activity, inhibitor, FRET | 5.19
Cc1ccc(S(=O)(=O)[N](Nc2ccc([N+](=O)[O-])cc2[N+](=O)[O-])[Sn]([Cl])[Cl])cc1 | PTGS1 | enzyme activity, inhibitor | 45.9
O=C(COC(=O)c1ccccc1Nc1cccc(C(F)(F)F)c1)Nc1ccc(F)cc1 | PTGS1 | enzyme activity, inhibitor | 151
CC(=NNC(=O)c1cc(-c2ccccc2)n(-c2ccc(S(N)(=O)=O)cc2)n1)c1ccc(Br)cc1 | PTGS1 | enzyme activity, inhibitor | 3.14
O=C(NCc1cc(O)c(O)c(Br)c1)N1CCCC1 | rep main protease | enzyme activity, inhibitor, FRET | 2.88
CC(=NNC(=O)c1cc(-c2ccccc2)n(-c2ccc(S(N)(=O)=O)cc2)n1)c1ccc(C)cc1 | PTGS1 | enzyme activity, inhibitor | 3.32
O=C(NCc1cc(O)c(O)c(Br)c1)c1ccco1 | rep main protease | enzyme activity, inhibitor, FRET | 12.2
COc1ccc(C=NNC(=O)c2cc(-c3ccccc3)n(-c3ccc(S(N)(=O)=O)cc3)n2)cc1OC | PTGS1 | enzyme activity, inhibitor | 9.78
C=CC(=O)N1CCC(CNc2ncnc(N)c2-c2ccc(Oc3ccccc3)cc2)CC1 | MAP2K2 | enzyme activity, inhibitor | > 5
